Only some compounds are listed: those with a hit (about 3.5% of all), similar ones and a draw of the others.
MrgX1 PAM: human MrgX1 positive allosteric modulation, primary screen; Q96LB2; MrgX1-HEK293, Fluo-4 calcium flux, FDSS; hits give high values; actives 0.63% (n = 310,000); B-score at 10 µM;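 active = plate-corrected calcium response at least 3 library SD above typical, normal starting fluorescence, not activating the receptor alone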;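 also: compound read alongside a low EC10 to EC30 dose of BAM8-22 agonist; peak minus trough fluorescence over baseline measured at the second addition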
Target sequence (Q96LB2 whole entry, looked up): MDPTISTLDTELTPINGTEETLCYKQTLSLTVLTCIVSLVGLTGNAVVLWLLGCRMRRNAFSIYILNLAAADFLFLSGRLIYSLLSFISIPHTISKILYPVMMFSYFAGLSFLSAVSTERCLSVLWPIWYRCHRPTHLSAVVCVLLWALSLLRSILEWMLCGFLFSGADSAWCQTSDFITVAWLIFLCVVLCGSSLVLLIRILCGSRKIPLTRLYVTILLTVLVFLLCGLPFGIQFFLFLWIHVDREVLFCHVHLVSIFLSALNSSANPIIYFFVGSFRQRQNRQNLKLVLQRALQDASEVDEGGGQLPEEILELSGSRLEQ
MrgX1 agonist: activates human MrgX1 receptor signaling. Q96LB2. MrgX1-HEK293 cells, Fluo-4 calcium fluorescence, agonist mode; hits give high values. B-score at 10 µM. actives 0.44% (n = 310,000). AID 588627;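 active = calcium response B-score plate-corrected fluorescence ratio at least 3 library SD, with starting fluorescence B-score inside 5 SD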
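times = overnight plating, then 30 min 37 °C plus 30 min room-temperature dye loading | assay system = stable human MrgX1 HEK293 cell line | input = fifteen thousand cells per well | signal = kinetic calcium dye fluorescence, Fluo-4 NW | dosing = compound delivered in addition one of three | read-out = B-scored fluorescence response ratio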
RGS4 block: inhibitors of human RGS4. actives 0.45% (n = 310,000). P49798. B-score at 10 µM. HEK293 M3R/RGS4 inducible, Fluo-4 calcium flux; hits give high values; triggered by carbachol at its EC20;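 active = B-score, a plate-corrected calcium signal, over three deviations above library mean, with baseline fluorescence within five deviations of library mean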;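 also: RGS4 expression induced by doxycycline in cells with stable M3 receptor; B-score is computed from the integrated fluorescence ratio over baseline after carbachol; higher B-score means a larger calcium signal and so more RGS4 inhibition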
Target sequence (P49798 whole entry, looked up): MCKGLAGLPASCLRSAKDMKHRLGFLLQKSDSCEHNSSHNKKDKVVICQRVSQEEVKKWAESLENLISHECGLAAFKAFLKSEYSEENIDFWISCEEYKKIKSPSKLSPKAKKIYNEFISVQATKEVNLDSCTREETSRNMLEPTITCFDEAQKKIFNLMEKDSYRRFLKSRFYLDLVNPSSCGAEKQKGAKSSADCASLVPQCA
RGS4 act: RGS4 potentiation or activation | HEK293 M3R/inducible RGS4, carbachol calcium flux Fluo4; hits give low values | actives 0.92% (n = 310,000) | B-score at 10 µM;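 active = B-score of the integrated calcium signal more than 4 SD below the library mean, with starting fluorescence not abnormally high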;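 also: negative B-score means reduced calcium response which marks RGS4 activation or potentiation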
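Assay system: HEK293 FlpIn-TREx cells, stable M3R, doxycycline-inducible RGS4 / Probe or stimulus: carbachol, ECmax concentration / Times: overnight RGS4 induction, 30 min dye load 37 °C, 20 min compound RT / Signal: kinetic calcium fluorescence imaging with Fluo4-AM dye, 2 µM / Measure: Agonist-evoked peak-minus-minimum fluorescence over baseline, integrated ratio, B score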
MrgX1 antag: blocks BAM8-22 activation of human MrgX1 receptor; Q96LB2; MRGX1-HEK293 calcium flux, Fluo-4, BAM8-22 antagonism; hits give low values; B-score at 10 µM; actives 1.3% (n = 310,000);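 active = calcium-response B-score plate-corrected more than 3 library SD below zero, starting fluorescence within 5 deviations, no agonist response on first addition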;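 also: peak minus trough fluorescence over baseline after final BAM8-22 challenge near maximal dose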
RGS4 block valid: validation of RGS4 inhibitors. shares compounds with RGS4 block. HEK293 M3R/RGS4, carbachol calcium Fluo-4 fluorescence; carbachol added at its EC20; 0 = buffer wells, 100 = carbachol control. calcium response, % at 10 µM. actives 65% (n = 1,700). AID 492999;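 active = duplicate-averaged calcium response above the buffer-only control mean plus 5 SD of those controls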;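 also: integrated fluorescence ratio F max minus min over baseline F0; higher response in RGS4-induced cells means RGS4 inhibition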
M3R Ca ctr: counter-screen for RGS4 inhibitors: effect in non-induced cells; actives 20% (n = 1,900); HEK293 M3R non-induced, carbachol calcium Fluo-4; submaximal (EC20) carbachol stimulus; buffer wells 0%, carbachol control wells 100%; activity (percent), % at 10 µM; AID 493000; shares compounds with RGS4 block; call rule not given here;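 also: RGS4 induction absent so cells express M3R without RGS4; higher means more calcium signal and flags a non-specific hit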
M3R basal Ca ctr: signal in non-induced cells without carbachol, RGS4 inhibitor counter-screen | HEK293 M3R/RGS4 non-induced, Fluo-4 calcium, no carbachol; normalised: buffer wells 0%, carbachol wells 100% | AID 493001 | shares compounds with RGS4 block | actives 22% (n = 1,900) | calcium response (agonist-mode artifact), % at 10 µM;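 active = duplicate-averaged calcium rise in uninduced cells above buffer wells' mean plus 5 SD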
* marks the source's active call; other numbers are inactive results.

Screening CSc1nc(N(CCO)CCO)c2sc3nc(-c4ccco4)c4c(c3c2n1)CCC4 returned RGS4 block inactive, RGS4 act inactive, RGS4 block valid inactive, M3R Ca ctr inactive and M3R basal Ca ctr inactive.
`CN(Cc1ccon1)C(=O)C1CCN(C2CCN(CCCc3ccccc3)CC2)CC1` gave MrgX1 PAM inactive, MrgX1 agonist inactive, RGS4 block inactive, RGS4 act inactive and MrgX1 antag inactive.
For O=C(O)c1ccc(N2CCN(c3ccc(Cl)cc3)CC2)c([N+](=O)[O-])c1 the results were MrgX1 PAM inactive, MrgX1 agonist inactive, RGS4 block 5*, RGS4 act inactive, MrgX1 antag inactive, RGS4 block valid 7.5%*, M3R Ca ctr inactive and M3R basal Ca ctr inactive.
O=C(O)c1ccccc1N/N=C/C1=C(N2CCOCC2)C(=C\c2ccccc2)/CC1 was read as MrgX1 PAM inactive, MrgX1 agonist 39*, RGS4 block 8.2*, RGS4 act inactive, MrgX1 antag inactive, RGS4 block valid 30%*, M3R Ca ctr inactive and M3R basal Ca ctr 140%*.
`O=C(/C=C/c1ccc(O)c(O)c1)c1ccccc1O` gave MrgX1 PAM 14*, MrgX1 agonist inactive, RGS4 block 13*, RGS4 act inactive, MrgX1 antag inactive, RGS4 block valid 25%*, M3R Ca ctr 48%* and M3R basal Ca ctr inactive.
For C=C1C(=O)O[C@@H]2C[C@@H](C)[C@@H]3C=CC(=O)[C@@]3(C)[C@@H](OC(C)=O)[C@H]12 the results were MrgX1 PAM inactive, MrgX1 agonist 33*, RGS4 block 7.6*, RGS4 act inactive, MrgX1 antag inactive, RGS4 block valid 22%*, M3R Ca ctr inactive and M3R basal Ca ctr 11%*.
Cc1ccc(S(=O)(=O)Nc2cnn(-c3ccccc3)c(=O)c2Cl)cc1 was read as MrgX1 PAM inactive, MrgX1 agonist inactive, RGS4 block inactive, RGS4 act inactive and MrgX1 antag inactive.
Nc1nc(Nc2ccc(Cl)cc2)nc(NCc2ccco2)c1[N+](=O)[O-] was read as MrgX1 PAM inactive, MrgX1 agonist inactive, RGS4 block inactive, RGS4 act inactive, MrgX1 antag inactive, M3R Ca ctr inactive and M3R basal Ca ctr inactive.
`O=[N+]([O-])c1cc(Cl)c(O)c2ncccc12` gave RGS4 block 6.7*, RGS4 act inactive, RGS4 block valid 12%*, M3R Ca ctr inactive and M3R basal Ca ctr inactive.
CN1C(=O)/C(=C/c2ccc(C(=O)Nc3ccc(O)cc3C(=O)O)cc2)SC1=S was read as MrgX1 PAM inactive, MrgX1 agonist inactive, RGS4 block inactive, RGS4 act inactive and MrgX1 antag inactive.
O=C1NN(c2ccccc2)C(=O)/C1=C/c1ccc(Sc2cccc3ccccc23)o1 was read as MrgX1 PAM inactive, MrgX1 agonist inactive, RGS4 block 12*, RGS4 act inactive, MrgX1 antag inactive, RGS4 block valid inactive, M3R Ca ctr inactive and M3R basal Ca ctr inactive.
Cc1cc(N=Nc2ccccc2)c(NCC(O)C(O)C(O)CO)cc1C (stereo unspecified) was read as MrgX1 PAM inactive, MrgX1 agonist inactive, RGS4 block 9.6*, RGS4 act inactive, MrgX1 antag inactive, RGS4 block valid 36%*, M3R Ca ctr 38%* and M3R basal Ca ctr inactive.
For CC(C)OC(=O)c1sc2nc(-c3ccccc3)ccc2c1N the results were MrgX1 PAM inactive, MrgX1 agonist inactive, RGS4 block inactive, RGS4 act inactive and MrgX1 antag inactive.
C=CCNC(=O)c1onc(CS(=O)(=O)c2cc(C)cc(C)c2)c1C(=O)NCC=C was read as MrgX1 PAM inactive, MrgX1 agonist inactive, RGS4 block inactive, RGS4 act inactive and MrgX1 antag inactive.
Screening O=c1c2ccccc2nc2c3ccccc3c(NCc3ccccn3)nn12 returned MrgX1 PAM inactive, MrgX1 agonist inactive, RGS4 block 14*, RGS4 act inactive, MrgX1 antag inactive, RGS4 block valid 12%*, M3R Ca ctr inactive and M3R basal Ca ctr inactive.
`CCc1c(O)nc(SCC(=O)Nc2nc3ccccc3s2)n(C2CCCCC2)c1=O` gave MrgX1 PAM inactive, MrgX1 agonist inactive, RGS4 block 5.8*, RGS4 act inactive, MrgX1 antag inactive, RGS4 block valid 37%*, M3R Ca ctr inactive and M3R basal Ca ctr inactive.
O=C(Cn1c2[n+](c3ccccc31)CC(O)CS2)c1ccccc1 (stereo unspecified) was read as MrgX1 PAM inactive, MrgX1 agonist inactive, RGS4 block inactive, RGS4 act inactive and MrgX1 antag inactive.
`O=C(Cn1cnc2ccccc2c1=O)c1cccs1` gave MrgX1 PAM inactive, MrgX1 agonist inactive, RGS4 block inactive, RGS4 act inactive and MrgX1 antag inactive.
Screening COc1ccc(C(=O)/C=C/Sc2nc3ccccc3o2)cc1 returned MrgX1 PAM inactive, MrgX1 agonist inactive, RGS4 block 24*, RGS4 act inactive, MrgX1 antag inactive, RGS4 block valid 9.5%*, M3R Ca ctr inactive and M3R basal Ca ctr inactive.
For CCCN1C(=O)/C(=C/c2c(N3CCNC(=O)C3CC(=O)OCC)nc3c(C)cccn3c2=O)SC1=S (stereo unspecified) the results were MrgX1 PAM inactive, MrgX1 agonist inactive, RGS4 block inactive, RGS4 act inactive and MrgX1 antag inactive.
CCCN(CC#CC(O)(c1ccccc1)c1cccnc1)CCC (stereo unspecified) was read as MrgX1 PAM inactive, MrgX1 agonist inactive, RGS4 block inactive, RGS4 act inactive and MrgX1 antag inactive.
Screening CCn1c(=O)c(C(=O)Nn2c(C)nc3ccccc3c2=O)c(O)c2ccccc21 returned MrgX1 PAM inactive, MrgX1 agonist inactive, RGS4 block inactive, RGS4 act inactive and MrgX1 antag inactive.
Screening Cc1[nH]n(-c2ccc(Br)cc2)c(=O)c1C=Nc1ccc(S(=O)(=O)Nc2nccs2)cc1 returned MrgX1 PAM inactive, MrgX1 agonist inactive, RGS4 block 18*, RGS4 act inactive, MrgX1 antag inactive, RGS4 block valid 9.5%*, M3R Ca ctr inactive and M3R basal Ca ctr inactive.

Compound activity as filed in PubChem BioAssay.
